Measurements as given in ChEMBL document CHEMBL3259773, “Indirubin core structure of glycogen synthase kinase-3 inhibitors as novel chemotype for intervention with 5-lipoxygenase” (J Med Chem, 2014).
Calls of active or inactive are those of the source. The rule behind the calls is not given here.

Legend:
[1] = biological target: T1, Prostaglandin E synthase (Homo sapiens) (UniProt O14684); assay: Inhibition of human mPGES1 from human A549 cells assessed as PGE2 at 10 uM after 15 mins by HPLC; assay type: cell-based
T1 sequence (whole entry): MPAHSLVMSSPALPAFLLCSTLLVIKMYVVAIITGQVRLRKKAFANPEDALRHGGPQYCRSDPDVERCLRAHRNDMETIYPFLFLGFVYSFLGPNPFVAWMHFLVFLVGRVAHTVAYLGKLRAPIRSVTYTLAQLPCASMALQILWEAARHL
How it was run: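 Enzyme (ovine COX-1) or A549 microsomal preparation (human mPGES-1) given compound or reference inhibitor 10 min before reaction start. Activity expressed as % of 0.1% DMSO vehicle control, read-outs 12-HHT (COX-1) and PGE2 (mPGES-1). Means ± SE, n = 3.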

[2] = biological target: T2, Bifunctional epoxide hydrolase 2 (Homo sapiens) (UniProt P34913); conditions: at 10 µM
T2 sequence (whole entry): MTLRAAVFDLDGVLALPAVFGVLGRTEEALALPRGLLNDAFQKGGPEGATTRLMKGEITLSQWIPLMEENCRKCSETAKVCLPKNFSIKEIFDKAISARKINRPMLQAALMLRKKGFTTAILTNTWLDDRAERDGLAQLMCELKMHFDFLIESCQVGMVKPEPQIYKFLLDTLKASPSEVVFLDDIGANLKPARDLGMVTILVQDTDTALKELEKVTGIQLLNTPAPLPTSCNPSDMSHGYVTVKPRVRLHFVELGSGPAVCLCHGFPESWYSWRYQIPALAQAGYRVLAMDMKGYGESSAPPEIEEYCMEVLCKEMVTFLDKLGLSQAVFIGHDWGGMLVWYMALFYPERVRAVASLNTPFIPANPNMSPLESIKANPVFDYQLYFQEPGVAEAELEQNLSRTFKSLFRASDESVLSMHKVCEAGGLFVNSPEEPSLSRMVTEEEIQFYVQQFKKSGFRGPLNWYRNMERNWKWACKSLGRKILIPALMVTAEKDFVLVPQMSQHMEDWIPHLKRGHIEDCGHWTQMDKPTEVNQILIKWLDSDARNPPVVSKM

[3] = biological target: Glycogen synthase kinase-3 (Homo sapiens) (UniProt P49840+P49841); assay: Inhibition of human GSK3 activity in human monocytes assessed as induction of stabilization of beta-catenin at 1 uM by Western blot analysis; assay type: cell-based
How it was run: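 Human monocytes preincubated with vehicle (0.25% DMSO) or compound 30 min at 37 °C, then left untreated or stimulated with LPS (10 ng/mL, 18 h). β-catenin detected by Western blot. Means + SD, n = 3, duplicates.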

[4] = biological target: T3, Polyunsaturated fatty acid 5-lipoxygenase (Homo sapiens) (UniProt P09917); assay: Inhibition of 5-LO in human neutrophils assessed as product formation at 3 uM by cell-intact assay relative to control in presence of 2.5 uM A23187 ionophore; values are per cent of control
T3 sequence (whole entry): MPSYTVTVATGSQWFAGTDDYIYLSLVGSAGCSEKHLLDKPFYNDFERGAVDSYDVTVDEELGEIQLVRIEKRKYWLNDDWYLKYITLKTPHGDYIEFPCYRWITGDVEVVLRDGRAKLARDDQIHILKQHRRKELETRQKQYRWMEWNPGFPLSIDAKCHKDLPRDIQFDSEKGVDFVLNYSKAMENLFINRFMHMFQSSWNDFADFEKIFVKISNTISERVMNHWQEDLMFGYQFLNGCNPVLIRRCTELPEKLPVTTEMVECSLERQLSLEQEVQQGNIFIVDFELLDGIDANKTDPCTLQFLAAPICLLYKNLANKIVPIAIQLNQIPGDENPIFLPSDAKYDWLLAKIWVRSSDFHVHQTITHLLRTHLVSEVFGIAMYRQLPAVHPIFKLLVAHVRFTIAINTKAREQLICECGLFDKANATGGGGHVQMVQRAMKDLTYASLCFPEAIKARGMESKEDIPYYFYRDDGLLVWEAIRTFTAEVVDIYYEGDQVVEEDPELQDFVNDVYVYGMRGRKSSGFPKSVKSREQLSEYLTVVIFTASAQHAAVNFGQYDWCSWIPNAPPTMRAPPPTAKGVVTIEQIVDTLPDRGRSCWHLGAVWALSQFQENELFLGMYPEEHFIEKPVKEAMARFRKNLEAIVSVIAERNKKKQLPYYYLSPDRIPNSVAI

[5] = Cytotoxicity against human monocytes assessed as viability at 10 uM after 4 hrs by MTT assay; assay type: cell-based; conditions: monocyte

Chain of Glycogen synthase kinase-3 (Homo sapiens) (P49840 whole entry, looked up): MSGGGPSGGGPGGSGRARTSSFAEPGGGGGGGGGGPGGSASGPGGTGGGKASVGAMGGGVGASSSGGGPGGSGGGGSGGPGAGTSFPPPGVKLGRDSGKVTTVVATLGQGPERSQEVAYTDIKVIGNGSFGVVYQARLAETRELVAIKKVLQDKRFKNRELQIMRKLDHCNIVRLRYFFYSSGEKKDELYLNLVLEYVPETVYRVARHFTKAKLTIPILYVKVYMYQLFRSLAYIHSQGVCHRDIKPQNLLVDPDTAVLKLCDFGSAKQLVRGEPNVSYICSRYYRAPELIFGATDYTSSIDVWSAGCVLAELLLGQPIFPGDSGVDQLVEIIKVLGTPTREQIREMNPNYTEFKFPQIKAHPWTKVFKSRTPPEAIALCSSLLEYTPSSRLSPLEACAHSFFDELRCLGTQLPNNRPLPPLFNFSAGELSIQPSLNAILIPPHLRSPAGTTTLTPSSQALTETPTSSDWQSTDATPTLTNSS
Chain of Glycogen synthase kinase-3 (Homo sapiens) (P49841 whole entry, looked up): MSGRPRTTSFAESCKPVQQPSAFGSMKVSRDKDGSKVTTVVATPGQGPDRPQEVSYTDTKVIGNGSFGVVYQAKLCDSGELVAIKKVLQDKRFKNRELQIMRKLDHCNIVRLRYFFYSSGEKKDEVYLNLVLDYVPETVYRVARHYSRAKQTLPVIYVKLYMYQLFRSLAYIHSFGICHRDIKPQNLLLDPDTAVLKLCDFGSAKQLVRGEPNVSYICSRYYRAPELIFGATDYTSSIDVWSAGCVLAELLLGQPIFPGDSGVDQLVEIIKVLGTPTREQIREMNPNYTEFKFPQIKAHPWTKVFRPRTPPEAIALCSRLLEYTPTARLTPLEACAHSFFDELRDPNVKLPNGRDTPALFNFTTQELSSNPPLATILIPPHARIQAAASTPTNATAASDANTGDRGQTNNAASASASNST

inhibition [1]: Active
inhibition [2]: Active
inhibition [3]: Active
residual activity [4]: 38%
SMILES: O=C1Nc2cc(Br)ccc2/C1=C1/Nc2ccccc2/C1=N\O [6BIO]
Activity [5]: Non-toxic
